Experimental data gathered from unrelated publications.
Lines come from different studies, so protocols differ.
Target: Protein kinase C iota type (PRKCI, Homo sapiens, UniProt P41743)
One construct used (P41743 1-596): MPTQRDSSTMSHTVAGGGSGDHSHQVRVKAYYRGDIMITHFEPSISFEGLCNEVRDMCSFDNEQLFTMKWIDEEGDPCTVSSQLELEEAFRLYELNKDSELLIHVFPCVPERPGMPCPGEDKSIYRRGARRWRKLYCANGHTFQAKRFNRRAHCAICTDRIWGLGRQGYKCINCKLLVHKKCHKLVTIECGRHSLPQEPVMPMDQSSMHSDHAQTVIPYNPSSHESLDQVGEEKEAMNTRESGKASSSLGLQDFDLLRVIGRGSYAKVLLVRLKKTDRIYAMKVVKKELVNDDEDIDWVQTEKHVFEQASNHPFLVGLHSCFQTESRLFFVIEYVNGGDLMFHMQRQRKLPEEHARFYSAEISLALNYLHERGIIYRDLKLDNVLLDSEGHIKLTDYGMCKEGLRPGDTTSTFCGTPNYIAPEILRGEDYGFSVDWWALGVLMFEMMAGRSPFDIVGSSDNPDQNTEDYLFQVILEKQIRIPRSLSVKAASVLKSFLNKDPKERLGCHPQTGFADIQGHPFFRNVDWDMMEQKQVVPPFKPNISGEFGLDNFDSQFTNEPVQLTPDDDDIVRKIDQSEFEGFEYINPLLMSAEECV

| SMILES | test | setting | endpoint | value |
| --- | --- | --- | --- | --- |
| CCCOc1ccc(OC)c(F)c1C(=O)c1ccc(C(=O)N[C@@H]2CNC[C@H]2NC(=O)c2ccc3[nH]ncc3c2)cc1 | enzyme activity, inhibitor | 10 µM | remaining activity | 89% |
| CCS(=O)(=O)c1cc2cc(C[C@@](O)(CC(C)(C)c3ccc(F)cc3C(N)=O)C(F)(F)F)[nH]c2cn1 | cell-free assay, competition with immobilised ligand | 1 µM | remaining binding | 100% |
| c1ccc(CNc2nc(N3CCOc4ccccc43)nc3c2CCCC3)cc1 | target engagement in cells, inhibitor, chemoproteomics | 20 mM | inhibition | -0.4% |
| Nc1c(C(=O)NCc2ccc(C(=O)NCCCC3CCCCC3)cc2)cnn1-c1ccccc1 | cell-free assay, competition with immobilised ligand | 0.1 µM | remaining binding | 97% |
| COc1cc(Cl)c(C(=O)N[C@@H](CN[C@H]2CC[C@@H](N)CC2)Cc2ccc(C#N)cc2)cc1-c1ccc(CN[C@H](C)c2ccc(C)cc2)o1 | enzyme activity, inhibitor | 1 µM | remaining activity | 96% |
| C[C@H](c1cccc(C#N)c1)n1cc(Cl)cc(C(N)=O)c1=N | cell-free assay, competition with immobilised ligand | 1 µM | remaining binding | 100% |
| CC(C)(C)c1nc2c(s1)c1nc(N)ncc1c1ccc(NS(=O)(=O)c3c(F)cccc3F)c(F)c12 | enzyme activity, inhibitor, radiometric | 1 µM | remaining activity | 91% |
| CCCS(=O)(=O)Nc1ccc(F)c(C(=O)c2c[nH]c3ncc(-c4ccc(Cl)cc4)cc23)c1F | enzyme activity, inhibitor | 1 µM | inhibition | < 10% |
| O=C(Nc1cnc(Oc2ccc(F)cc2)nc1)N1CCc2ncccc2[C@@H]1c1ccc(F)cc1 | cell-free assay, competition with immobilised ligand | 1 µM | remaining binding | 98% |
| CCN(CC)c1ccc(C2=NNC(=O)CC2C)cc1[N+](=O)[O-] (stereo not drawn) | enzyme activity, inhibitor | 10 µM | remaining activity | 108% |
| CO[C@@H](C)c1c(Nc2ccc([C@H](N(C)C(=O)C3CCS(=O)(=O)CC3)C(F)(F)F)cc2)cnc2cc(Cl)nn12 | cell-free assay, competition with immobilised ligand | 1 µM | remaining binding | 72% |
| Cc1cc(NC(=O)c2cccc3cc(-c4cccc5[nH]nc(N)c45)ccc23)ccc1F | enzyme activity, inhibitor | 0.1 µM | activity vs control | 98% |
| O=C(Nc1cnn(-c2csc(C(=O)NC3COC3)c2)c1)Nc1c(F)cccc1Cl | enzyme activity, inhibitor | 5 µM | remaining activity | 87.4% |
| COc1cc2ncnc(Nc3ccc(Oc4ccccc4)c(C)c3C)c2cc1OC | enzyme activity, inhibitor | 1 µM | inhibition | -4% |
| CCN(CC)CCNC(=O)c1c(C)[nH]c(/C=C2\C(=O)Nc3ccc(F)cc32)c1C | enzyme activity, inhibitor | 10 µM | inhibition | 1% |
| CNCc1ccc(-c2cc(-c3nc(-c4ccc(S(=O)(=O)C(C)C)cc4)cnc3N)on2)cc1 | enzyme activity, inhibitor | 0.4 µM | inhibition | 0% |
| O=C1NC(=O)c2cc(Nc3ccc(F)cc3)c(Nc3ccc(F)cc3)cc21 | cell-free assay | 0.5 µM | remaining signal | 89% |
| Cc1ccc(C(=O)Nc2ccc(CN3CCN(C)CC3)c(C(F)(F)F)c2)cc1C#Cc1cnc2cccnn12 | enzyme activity | 23.5 nM | remaining activity | 85% |
| CC/C(=N\NC(=O)NCc1cccc(O)c1)c1ccc(O)c(C)c1O | enzyme activity, inhibitor | 0.1 µM | inhibition | 15.8% |
| CN(C)C1CCN(CC#Cc2nn(C3CCCC3)c3nc(NCc4ccccc4)ncc23)C1 (stereo not drawn) | enzyme activity, inhibitor, FRET | 0.1 µM | inhibition | 9% |
| CC(C)(O)c1cncc(-c2nc3ccc(F)cc3n2C2CC2)c1 | cell-free assay, competition with immobilised ligand | 1 µM | remaining binding | 89% |
| O=C1Nc2ccc(Cl)cc2C1=Cc1cc(Cl)c(O)c(Cl)c1 | cell-free assay | 0.5 µM | remaining signal | 94.1% |
| CCCCNc1ncc2c(-c3ccc(F)cc3)nn(C[C@H]3CC[C@H](N)CC3)c2n1 | target engagement in cells, inhibitor, chemoproteomics | 20 mM | inhibition | -5.8% |
| O=C(NC[C@@H]1[C@H]2CN(C(=O)OCc3cc(C(F)(F)F)cc(C(F)(F)F)c3)C[C@@H]12)c1ccc2[nH]nnc2c1 | cell-free assay, competition with immobilised ligand | 1 µM | remaining binding | 98% |
| Cc1ccc(NC(=O)c2ccc(C)c(C(F)(F)F)c2)cc1C#Cc1nn(C2CCC(O)CC2)c2ncnc(N)c12 (stereo not drawn) | cell-free assay | 10 µM | remaining signal | 91% |
| Cc1c[nH]c2nccc(Oc3c(F)cc(Nc4cc(Cl)nc(N)n4)cc3F)c12 | cell-free assay, competition with immobilised ligand | 0.1 µM | remaining binding | 100% |
| CC(C)c1ccc(NC(=O)c2cccs2)c(-c2nc3ccccc3[nH]c2=O)c1 | enzyme activity, inhibitor | 1 µM | activity vs control | 94% |
